In experiment [1] the target is T1, Beta-2 adrenergic receptor (Homo sapiens, UniProt P07550). The experiment can be described thus: Binding affinity to N-terminal FLAG-tagged C-terminal His-10-tagged human beta2 adrenoceptor expressed in insect Sf9 cells by surface plasmon resonance analysis.
Target sequence in this assay (P07550 whole entry): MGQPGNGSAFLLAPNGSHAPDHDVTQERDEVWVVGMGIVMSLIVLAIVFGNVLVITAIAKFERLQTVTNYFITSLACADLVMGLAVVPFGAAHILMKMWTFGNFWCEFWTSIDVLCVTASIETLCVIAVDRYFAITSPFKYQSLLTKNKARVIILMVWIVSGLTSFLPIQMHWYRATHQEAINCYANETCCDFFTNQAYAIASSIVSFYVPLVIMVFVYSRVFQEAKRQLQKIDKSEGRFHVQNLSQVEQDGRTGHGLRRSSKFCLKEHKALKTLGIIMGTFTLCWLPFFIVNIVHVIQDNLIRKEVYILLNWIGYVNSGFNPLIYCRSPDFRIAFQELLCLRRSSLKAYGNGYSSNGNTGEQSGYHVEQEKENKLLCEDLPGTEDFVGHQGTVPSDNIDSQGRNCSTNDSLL
In experiment [2] the target is Vasopressin V2 receptor (Homo sapiens) (UniProt P30518). As to the kind of experiment: Antagonist activity at AVPR2 (unknown origin) assessed as inhibition of [Arg8]-Vasopressin induced cAMP production at 10 to 100 uM. The experiment is classed as functional. In general terms: Cyclic AMP is a second messenger, typically raised through Gs and lowered through Gi signalling.

Experiment [3] shares this target. As to the kind of experiment: Agonist activity at AVPR2 (unknown origin) assessed as stimulation of beta arrestin recruitment. The experiment is classed as functional.
Experiment [4] has the same target. As to the kind of experiment: Antagonist activity at AVPR2 (unknown origin) assessed as inhibition of [Arg8]-Vasopressin induced beta arrestin recruitment at 10 uM. The experiment is classed as functional. A general note: Arrestin recruitment assays detect the binding of arrestin to an activated receptor.
The target in experiment [5] is T1, Beta-2 adrenergic receptor. As to the kind of experiment: Binding affinity to N-terminal FLAG-tagged C-terminal His-10-tagged human beta2 adrenoceptor expressed in insect Sf9 cells by surface plasmon resonance analysis in presence of maltose neopentyl glycol. In a few lines: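 Same NTA chip capture of His-10-tagged purified receptor as the primary SPR screen, but the binding run was done in MNG detergent. KD by SPR.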
Background: Surface plasmon resonance follows binding to a sensor surface in real time, without labels.
Target sequence in this assay (P07550 whole entry): as above

Experiment [6] has as its target Vasopressin V2 receptor (Homo sapiens) (UniProt P30518). The experiment can be described thus: Agonist activity at AVPR2 (unknown origin) assessed as stimulation of cAMP production. Format: functional.
Experiment [7] deals with T1, Beta-2 adrenergic receptor. The experiment can be described thus: Antagonist activity at human beta2 adrenoceptor expressed in HEK293 cells assessed as inhibition of isoproterenol-induced cAMP production at 100 uM after 5 mins by luciferase reporter gene assay. Format: functional, cell-based.
Target sequence in this assay (P07550 whole entry, looked up): as the sequence (P07550 whole entry) above
The target of experiment [8] is T1, Beta-2 adrenergic receptor. As to the kind of experiment: Antagonist activity at human beta2 adrenoceptor containing C-terminus of V2 vasopressin receptor expressed in HEK293 cells assessed as inhibition of isoproterenol-induced beta arrestin recruitment at 100 uM after 15 to 18 hrs by luciferase reporter gene assay. Format: functional, cell-based.
Target sequence in this assay (P07550 whole entry, looked up): as the sequence (P07550 whole entry) above
Experiment [9] addresses T1, Beta-2 adrenergic receptor. The experiment can be described thus: Agonist activity at human beta2 adrenoceptor expressed in HEK293 cells assessed as stimulation of cAMP production after 5 mins by luciferase reporter gene assay. The experiment is classed as functional, cell-based.
Target sequence in this assay (P07550 whole entry, looked up): as the sequence (P07550 whole entry) above
Experiment [10] deals with T1, Beta-2 adrenergic receptor. As to the kind of experiment: Binding affinity to N-terminal FLAG-tagged C-terminal His-10-tagged human beta2 adrenoceptor expressed in insect Sf9 cells by surface plasmon resonance analysis in presence of dodecyl maltoside.
Target sequence in this assay (P07550 whole entry, looked up): as the sequence (P07550 whole entry) above
Experiment [11] has as its target T1, Beta-2 adrenergic receptor. As to the kind of experiment: Agonist activity at human beta2 adrenoceptor containing C-terminus of V2 vasopressin receptor expressed in HEK293 cells assessed as stimulation of beta arrestin recruitment after 15 to 18 hrs by luciferase reporter gene assay. Format: functional, cell-based.
Target sequence in this assay (P07550 whole entry, looked up): as the sequence (P07550 whole entry) above
Experiment [12] deals with T1, Beta-2 adrenergic receptor. As to the kind of experiment: Displacement of [125I]-Cyanopindolol from human beta2 adrenoceptor expressed in HEK293 cells after 90 mins by gamma counting analysis. The experiment is classed as cell-based.
Target sequence in this assay (P07550 whole entry, looked up): as the sequence (P07550 whole entry) above
Experiment [13] addresses Beta-1 adrenergic receptor (Homo sapiens) (UniProt P08588). As to the kind of experiment: Displacement of [125I]-Cyanopindolol from human beta1 adrenoceptor expressed in HEK293 cells after 90 mins by gamma counting analysis. The experiment is classed as cell-based.
Experiment [14] has as its target T1, Beta-2 adrenergic receptor. As to the kind of experiment: Antagonist activity at human beta2 adrenoceptor expressed in HEK293 cells assessed as inhibition of isoproterenol-induced cAMP production at 10 uM after 5 mins by luciferase reporter gene assay. The experiment is classed as functional, cell-based.
Experiment [15] has as its target T1, Beta-2 adrenergic receptor. To be noted: Sf9.
For experiment [16], the target named is T1, Beta-2 adrenergic receptor. The experiment can be described thus: Antagonist activity at human beta2 adrenoceptor containing C-terminus of V2 vasopressin receptor expressed in HEK293 cells assessed as inhibition of isoproterenol-induced beta arrestin recruitment at 10 uM after 15 to 18 hrs by luciferase reporter gene assay. The experiment is classed as functional, cell-based.

Activity calls are given as the source filed them. No cut-off for these calls is given here.

Chain of Beta-1 adrenergic receptor (Homo sapiens) (P08588 whole entry, looked up): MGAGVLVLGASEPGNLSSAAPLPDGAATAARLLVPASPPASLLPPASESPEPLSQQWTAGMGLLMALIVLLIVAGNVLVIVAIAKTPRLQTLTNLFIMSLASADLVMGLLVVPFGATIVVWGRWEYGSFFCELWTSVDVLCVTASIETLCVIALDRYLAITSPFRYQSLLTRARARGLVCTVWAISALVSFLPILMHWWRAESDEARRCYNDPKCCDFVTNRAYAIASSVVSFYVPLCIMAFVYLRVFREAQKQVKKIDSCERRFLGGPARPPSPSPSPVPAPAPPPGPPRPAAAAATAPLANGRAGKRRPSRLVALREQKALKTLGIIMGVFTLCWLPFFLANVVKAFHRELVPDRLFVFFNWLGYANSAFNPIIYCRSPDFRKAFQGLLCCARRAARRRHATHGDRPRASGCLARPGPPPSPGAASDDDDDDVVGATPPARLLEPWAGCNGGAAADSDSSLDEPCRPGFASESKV
Chain of Vasopressin V2 receptor (Homo sapiens) (P30518 whole entry): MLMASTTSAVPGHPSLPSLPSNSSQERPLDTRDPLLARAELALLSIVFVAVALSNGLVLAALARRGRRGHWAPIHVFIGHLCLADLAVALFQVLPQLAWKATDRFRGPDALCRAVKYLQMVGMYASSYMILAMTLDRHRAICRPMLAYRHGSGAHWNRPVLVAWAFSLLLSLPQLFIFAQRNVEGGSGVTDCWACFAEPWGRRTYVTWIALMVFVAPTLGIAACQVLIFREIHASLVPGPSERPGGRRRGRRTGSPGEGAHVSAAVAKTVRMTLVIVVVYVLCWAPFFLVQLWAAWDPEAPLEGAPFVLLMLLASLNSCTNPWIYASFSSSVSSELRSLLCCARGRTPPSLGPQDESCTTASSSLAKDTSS

As for `Cc1cc(N2CCNCC2)c2ccccc2n1`, the Kd (as a rule, the equilibrium constant for the complex coming apart) in experiment [1] was found to be 0.0934 µM; in [5] (read-out: Kd), 0.0725 µM. In addition, the inhibition result in experiment [2] and in experiment [4] was “inactive” in each case. Further, the outcome in [3] and in experiment [6] was inactive.

Consider `c1ccc2c(C3CCNCC3)c[nH]c2c1`, for which the equilibrium dissociation constant (Kd) in experiment [1] amounted to 22.2 µM. The inhibition result in [7] and in [8] was “Active” throughout. For the same molecule, the inhibition entry in experiment [2] and in [4] was “inactive” each time. Further, the result in experiment [3], in experiment [9], in [6] and in [11] was inactive. The outcome in experiment [10] was Active. The Kic in experiment [12] was found to be 14.1 µM; in experiment [13], 9.9 µM.

Take `FC(F)(F)c1ccc2c(N3CCNCC3)ccnc2c1`: the Kd in [5] (read-out: Kd) amounted to 8 µM.

For the molecule `c1ccc2c(N3CCNCC3)ccnc2c1`, in experiment [5] (read-out: Kd), the Kd came out at 0.348 µM.

Turning to `Cc1ccc2nc(C(F)(F)F)cc(N3CCOCC3)c2c1`, the Kd entry in [5] (sf9) was “Not Active”.

For the molecule `Cc1ccc2nc(C(F)(F)F)cc(N3CCC(F)(F)CC3)c2c1`, in experiment [5] (read-out: Kd), the Kd was determined as 67.1 µM.

`FC(F)(F)c1cc(N2CCNCC2)c2ccccc2n1`: in experiment [5] (read-out: Kd), the Kd was 0.0842 µM.

`Clc1ccc2c(N3CCNCC3)ccnc2c1`: the inhibition result in experiment [14] and in [16] was “Active” throughout. In addition, the Kd stood at 0.0825 µM in experiment [1] and 0.0765 µM in experiment [5] (read-out: Kd). Moreover, the inhibition entry in experiment [2] and in experiment [4] was “inactive” in each case. The result in experiment [3], in experiment [9], in experiment [6] and in [11] was inactive. Besides, in experiment [10], the result was Active. The Ka in [15] is 6.62 ×10⁵ /M/s. Further, the Kic in experiment [12] came out at 0.191 µM; in [13], 0.152 µM.

`Clc1cncc(Cl)c1N1CCNCC1` displayed a Kd in experiment [1] of 3.5 µM. The inhibition result in experiment [7] and in experiment [8] was “Active” in each case. In addition, the inhibition result in experiment [2] and in experiment [4] was “inactive” throughout. Besides, the result in [3], in experiment [9], in experiment [6] and in experiment [11] was inactive. Besides, the outcome in [10] was Active. For the same molecule, the Kic in experiment [12] came to 15 µM; in experiment [13], 12.9 µM.

In the case of `c1cc(N2CCNCC2)ccn1`, in [5] (read-out: Kd), the Kd worked out at 142 µM.

Turning to `Cc1ccc2nc(C(F)(F)F)cc(N3CCN(C)CC3)c2c1`, the Kd in experiment [5] (read-out: Kd) came out at 1.8 µM.

For the origin of these results see ChEMBL document CHEMBL2440021, “Discovery of β2 Adrenergic Receptor Ligands Using Biosensor Fragment Screening of Tagged Wild-Type Receptor” (ACS Med Chem Lett, 2013).
